Test results: ChEMBL document CHEMBL1156875, “Anti-influenza drug discovery: structure-activity relationship and mechanistic insight into novel angelicin derivatives” (J Med Chem, 2010)

System: not listed separately
Assay: Cytotoxicity against MDCK cells after 72 hrs
Type: cell-based, Canis lupus familiaris
Conditions: dog
Outline: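 Uninfected MDCK monolayers (seeded at 1.1 × 10^5 cells/mL, grown 24-30 h to about 90% confluency) exposed to graded compound concentrations for 72 h at 37 C. Read by formaldehyde fixation, 0.1% crystal violet staining and absorbance at 570 nm. CC50 = concentration reducing viability to 50% of control. Triplicate, repeated at least twice.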

| SMILES | CC50 at 72 h [µM] |
| --- | --- |
| Cc1ccccc1C(=O)c1oc2ccc3c(C)cc(=O)oc3c2c1-c1ccccc1 | > 25 |
| Cc1cc(=O)oc2c1ccc1oc(C(=O)c3ccccc3)c(-c3cccs3)c12 | > 25 |
| Cc1cc(=O)oc2c1ccc1oc(C(=O)c3cccc(F)c3)c(-c3ccccc3)c12 | > 25 |
| Cc1cc(=O)oc2c1ccc1oc(C(=O)c3ccccc3)c(-c3cccc4ccccc34)c12 | > 25 |
| CC(=O)c1oc2ccc3c(C)cc(=O)oc3c2c1-c1ccccc1 | > 25 |
| Cc1cc(=O)oc2c1ccc1oc(C(=O)c3ccccc3)c(-c3ccccc3Br)c12 | > 25 |
| CCOc1cccc(C(=O)c2oc3ccc4c(C)cc(=O)oc4c3c2-c2ccccc2)c1 | > 25 |
| O=C(c1ccccc1)c1oc2ccc3ccc(=O)oc3c2c1-c1ccccc1 | > 25 |
| CCCc1c(C(=O)c2ccccc2)oc2ccc3c(C)cc(=O)oc3c12 | > 25 |
| COc1ccc(-c2c(C(=O)c3ccccc3)oc3ccc4c(C)cc(=O)oc4c23)cc1 | > 25 |
| CCCCCCCCCCc1c(C(=O)c2ccccc2)oc2ccc3c(C)cc(=O)oc3c12 | > 25 |
| Cc1cc(=O)oc2c1ccc1oc(C(=O)c3ccccc3)c(-c3ccc(Cl)cc3)c12 | > 25 |
| Cc1cccc(-c2c(C(=O)c3ccccc3)oc3ccc4c(C)cc(=O)oc4c23)c1 | > 25 |
| Cc1cc(=O)oc2c1ccc1oc(C(=O)c3cccc(OCCCO)c3)c(-c3ccccc3)c12 | > 25 |
| COc1cccc(C(=O)c2oc3ccc4c(C)cc(=O)oc4c3c2-c2ccccc2)c1 | > 25 |
| CCCCCCc1c(C(=O)c2ccccc2)oc2ccc3c(C)cc(=O)oc3c12 | > 25 |
| C/C=C/C(=O)Oc1cccc2oc(C(=O)c3ccccc3)c(-c3ccccc3)c12 | > 25 |
| CCCCCOc1cccc(C(=O)c2oc3ccc4c(C)cc(=O)oc4c3c2-c2ccccc2)c1 | > 25 |
| Cc1cc(=O)oc2c1ccc1oc(C(=O)c3cccc(OCCO)c3)c(-c3ccccc3)c12 | > 25 |
| O=C(c1ccccc1)c1oc2ccc3c4c(c(=O)oc3c2c1-c1ccccc1)CCCC4 | > 25 |
| Cc1c(C)c2ccc3oc(C(=O)c4ccccc4)c(-c4ccccc4)c3c2oc1=O | > 25 |
| COc1ccc(C(=O)c2oc3ccc4c(C)cc(=O)oc4c3c2-c2ccccc2)cc1 | > 25 |
| Cc1cc(=O)oc2c1ccc1oc(C(=O)c3ccccc3)c(-c3cccc(C#N)c3)c12 | > 25 |
| Cc1cc(=O)oc2c1ccc1oc(C(=O)c3ccccc3)c(-c3ccc([N+](=O)[O-])cc3)c12 | > 25 |
| CCCc1cc(=O)oc2c1ccc1oc(C(=O)c3ccccc3)c(-c3ccccc3)c12 | > 25 |
| Cc1cc(=O)oc2c1ccc1oc(C(=O)c3ccccc3)c(-c3cc(Br)cc(Br)c3)c12 | > 25 |
| CCCCCCCCOc1cccc(C(=O)c2oc3ccc4c(C)cc(=O)oc4c3c2-c2ccccc2)c1 | > 25 |
| Cc1ccc(-c2c(C(=O)c3ccccc3)oc3ccc4c(C)cc(=O)oc4c23)cc1 | > 25 |

| SMILES | CC50 at 72 h [µM] |
| --- | --- |
| Cc1cc(=O)oc2c1ccc1oc(C(=O)c3ccccc3)c(-c3ccccc3)c12 | > 25 |
| Cc1cc(=O)oc2c1ccc1oc(C(=O)c3ccco3)c(-c3ccccc3)c12 | > 25 |
| Cc1cccc(C(=O)c2oc3ccc4c(C)cc(=O)oc4c3c2-c2ccccc2)c1 | > 25 |
| Cc1cc(=O)oc2c1ccc1oc(Cc3ccccc3)c(-c3ccccc3)c12 | > 25 |
| Cc1cc(=O)oc2c1ccc1oc(C(=O)c3ccccc3)c(-c3cccc(Br)c3)c12 | > 25 |
| Cc1cc(=O)oc2c1ccc1oc(C(=O)c3cccc([N+](=O)[O-])c3)c(-c3ccccc3)c12 | > 25 |
| CCCCOc1cccc(C(=O)c2oc3ccc4c(C)cc(=O)oc4c3c2-c2ccccc2)c1 | > 25 |
| Cc1cc(=O)oc2c1ccc1oc(C(=O)c3ccccc3)c(-c3ccc(Br)cc3)c12 | > 25 |
| O=C(c1ccccc1)c1oc2ccc3c(-c4ccccc4)cc(=O)oc3c2c1-c1ccccc1 | > 25 |
| Cc1cc(=O)oc2c1ccc1oc(C(=O)c3ccccc3)c(C)c12 | > 25 |
| CCCOc1cccc(C(=O)c2oc3ccc4c(C)cc(=O)oc4c3c2-c2ccccc2)c1 | > 25 |
| Cc1cc2oc(C(=O)c3ccccc3)c(-c3ccccc3)c2c2oc(=O)ccc12 | > 25 |
| CCc1cc(=O)oc2c1ccc1oc(C(=O)c3ccccc3)c(-c3ccccc3)c12 | > 25 |
| COc1cccc(C(=O)c2oc3ccc4c(C)cc(=O)oc4c3c2-c2cccc(Br)c2)c1 | > 25 |
| Cc1cc(=O)oc2c1ccc1oc(C(=O)c3ccccc3)c(-c3ccc4ccccc4c3)c12 | > 25 |
| Cc1cc(=O)oc2c1ccc1oc(C(=O)c3cccs3)c(-c3cccc(Br)c3)c12 | > 25 |
| Cc1cc(=O)oc2c1ccc1oc(C(=O)c3cccc(Cl)c3)c(-c3ccccc3)c12 | > 25 |
| Cc1cc(=O)oc2c1ccc1occ(-c3ccccc3)c12 | > 25 |
| Cc1cc(=O)oc2c1ccc1oc(C(=O)c3ccccc3)cc12 | > 25 |
| O=C(c1ccccc1)c1oc2ccc3ccccc3c2c1-c1ccccc1 | > 25 |
| COc1ccccc1C(=O)c1oc2ccc3c(C)cc(=O)oc3c2c1-c1ccccc1 | > 25 |
| Cc1cc(=O)oc2c1ccc1oc(C(=O)c3ccsc3)c(-c3ccccc3)c12 | > 25 |
| Cc1cc(=O)oc2c1ccc1oc(C(=O)c3cccc(OCCN(C)C)c3)c(-c3ccccc3)c12 | 17.7 |
| Cc1cc(=O)oc2c1ccc1oc(-c3ccccc3)c(-c3ccccc3)c12 | > 25 |
| Cc1ccc(C(=O)c2oc3ccc4c(C)cc(=O)oc4c3c2-c2ccccc2)cc1 | > 25 |
| Cc1cc(=O)oc2c1ccc1oc(C(=O)c3cccc(O)c3)c(-c3ccccc3)c12 | > 25 |
| Cc1cc(=O)oc2c1ccc1oc(C(=O)c3ccccc3)c(-c3cccc(Cl)c3)c12 | > 25 |

System: Influenza A virus
Assay: Antiviral activity against human influenza A virus A/WSN/33 (H1N1) in MDCK cells assessed as reduction of virus-induced cytopathic effect
Type: functional, organism-based
Conditions: A/WSN/1933(H1N1)
Outline: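 MDCK cells (1.1 × 10^5 cells/mL in DMEM + 10% FBS) grown 24-30 h at 37 C to about 90% confluency. Virus (100 TCID50) premixed with serially diluted compound, adsorbed 1 h at 37 C. Overlay of serum-free DMEM with trypsin 2.5 μg/mL and 0.1% DMSO, then 72 h at 37 C. Formaldehyde fixation, crystal violet stain, A570. IC50 = 50% CPE reduction versus virus control. Triplicate, at least two runs.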

| SMILES | IC50 [µM] |
| --- | --- |
| Cc1ccccc1C(=O)c1oc2ccc3c(C)cc(=O)oc3c2c1-c1ccccc1 | 6.62 |
| Cc1cc(=O)oc2c1ccc1oc(C(=O)c3ccccc3)c(-c3cccs3)c12 | 0.15 |
| Cc1cc(=O)oc2c1ccc1oc(C(=O)c3cccc(F)c3)c(-c3ccccc3)c12 | 0.29 |
| Cc1cc(=O)oc2c1ccc1oc(C(=O)c3ccccc3)c(-c3cccc4ccccc34)c12 | 0.88 |
| CC(=O)c1oc2ccc3c(C)cc(=O)oc3c2c1-c1ccccc1 | > 25 |
| Cc1cc(=O)oc2c1ccc1oc(C(=O)c3ccccc3)c(-c3ccccc3Br)c12 | 0.73 |
| CCOc1cccc(C(=O)c2oc3ccc4c(C)cc(=O)oc4c3c2-c2ccccc2)c1 | 0.12 |
| O=C(c1ccccc1)c1oc2ccc3ccc(=O)oc3c2c1-c1ccccc1 | 17.6 |
| CCCc1c(C(=O)c2ccccc2)oc2ccc3c(C)cc(=O)oc3c12 | 0.29 |
| COc1ccc(-c2c(C(=O)c3ccccc3)oc3ccc4c(C)cc(=O)oc4c23)cc1 | 10.1 |
| CCCCCCCCCCc1c(C(=O)c2ccccc2)oc2ccc3c(C)cc(=O)oc3c12 | > 25 |
| Cc1cc(=O)oc2c1ccc1oc(C(=O)c3ccccc3)c(-c3ccc(Cl)cc3)c12 | 3.92 |
| Cc1cccc(-c2c(C(=O)c3ccccc3)oc3ccc4c(C)cc(=O)oc4c23)c1 | 0.1 |
| Cc1cc(=O)oc2c1ccc1oc(C(=O)c3cccc(OCCCO)c3)c(-c3ccccc3)c12 | 2.65 |
| COc1cccc(C(=O)c2oc3ccc4c(C)cc(=O)oc4c3c2-c2ccccc2)c1 | 0.11 |
| CCCCCCc1c(C(=O)c2ccccc2)oc2ccc3c(C)cc(=O)oc3c12 | 0.65 |
| C/C=C/C(=O)Oc1cccc2oc(C(=O)c3ccccc3)c(-c3ccccc3)c12 | 20.8 |
| CCCCCOc1cccc(C(=O)c2oc3ccc4c(C)cc(=O)oc4c3c2-c2ccccc2)c1 | 0.14 |
| Cc1cc(=O)oc2c1ccc1oc(C(=O)c3cccc(OCCO)c3)c(-c3ccccc3)c12 | 6.09 |

| SMILES | IC50 [µM] |
| --- | --- |
| O=C(c1ccccc1)c1oc2ccc3c4c(c(=O)oc3c2c1-c1ccccc1)CCCC4 | > 25 |
| Cc1c(C)c2ccc3oc(C(=O)c4ccccc4)c(-c4ccccc4)c3c2oc1=O | 0.29 |
| COc1ccc(C(=O)c2oc3ccc4c(C)cc(=O)oc4c3c2-c2ccccc2)cc1 | 1.67 |
| Cc1cc(=O)oc2c1ccc1oc(C(=O)c3ccccc3)c(-c3cccc(C#N)c3)c12 | 0.53 |
| Cc1cc(=O)oc2c1ccc1oc(C(=O)c3ccccc3)c(-c3ccc([N+](=O)[O-])cc3)c12 | 0.76 |
| CCCc1cc(=O)oc2c1ccc1oc(C(=O)c3ccccc3)c(-c3ccccc3)c12 | 0.47 |
| Cc1cc(=O)oc2c1ccc1oc(C(=O)c3ccccc3)c(-c3cc(Br)cc(Br)c3)c12 | 0.1 |
| Cc1cc(=O)oc2c1ccc1oc(C(=O)c3ccccn3)c(-c3ccccc3)c12 | 0.61 |
| CCCCCCCCOc1cccc(C(=O)c2oc3ccc4c(C)cc(=O)oc4c3c2-c2ccccc2)c1 | 7.97 |
| Cc1ccc(-c2c(C(=O)c3ccccc3)oc3ccc4c(C)cc(=O)oc4c23)cc1 | 0.82 |
| Cc1cc(=O)oc2c1ccc1oc(C(=O)c3ccccc3)c(-c3ccccc3)c12 | 0.14 |
| Cc1cc(=O)oc2c1ccc1oc(C(=O)c3ccco3)c(-c3ccccc3)c12 | 0.41 |
| Cc1cccc(C(=O)c2oc3ccc4c(C)cc(=O)oc4c3c2-c2ccccc2)c1 | 0.26 |
| Cc1cc(=O)oc2c1ccc1oc(Cc3ccccc3)c(-c3ccccc3)c12 | 0.63 |
| Cc1cc(=O)oc2c1ccc1oc(C(=O)c3ccccc3)c(-c3cccc(Br)c3)c12 | 0.08 |
| Cc1cc(=O)oc2c1ccc1oc(C(=O)c3cccc([N+](=O)[O-])c3)c(-c3ccccc3)c12 | 1.71 |
| CCCCOc1cccc(C(=O)c2oc3ccc4c(C)cc(=O)oc4c3c2-c2ccccc2)c1 | 0.08 |
| Cc1cc(=O)oc2c1ccc1oc(C(=O)c3ccccc3)c(-c3ccc(Br)cc3)c12 | 0.46 |
| O=C(c1ccccc1)c1oc2ccc3c(-c4ccccc4)cc(=O)oc3c2c1-c1ccccc1 | > 25 |

| SMILES | IC50 [µM] |
| --- | --- |
| Cc1cc(=O)oc2c1ccc1oc(C(=O)c3ccccc3)c(C)c12 | 4.51 |
| CCCOc1cccc(C(=O)c2oc3ccc4c(C)cc(=O)oc4c3c2-c2ccccc2)c1 | 0.15 |
| Cc1cc2oc(C(=O)c3ccccc3)c(-c3ccccc3)c2c2oc(=O)ccc12 | 7.76 |
| CCc1cc(=O)oc2c1ccc1oc(C(=O)c3ccccc3)c(-c3ccccc3)c12 | 0.24 |
| COc1cccc(C(=O)c2oc3ccc4c(C)cc(=O)oc4c3c2-c2cccc(Br)c2)c1 | 0.09 |
| Cc1cc(=O)oc2c1ccc1oc(C(=O)c3ccccc3)c(-c3ccc4ccccc4c3)c12 | 1.91 |
| Cc1cc(=O)oc2c1ccc1oc(C(=O)c3cccs3)c(-c3cccc(Br)c3)c12 | 0.06 |
| Cc1cc(=O)oc2c1ccc1oc(C(=O)c3cccc(Cl)c3)c(-c3ccccc3)c12 | 0.26 |
| Cc1cc(=O)oc2c1ccc1occ(-c3ccccc3)c12 | > 25 |
| Cc1cc(=O)oc2c1ccc1oc(C(=O)c3ccccc3)cc12 | 2.43 |
| O=C(c1ccccc1)c1oc2ccc3ccccc3c2c1-c1ccccc1 | > 25 |
| COc1ccccc1C(=O)c1oc2ccc3c(C)cc(=O)oc3c2c1-c1ccccc1 | 0.64 |
| Cc1cc(=O)oc2c1ccc1oc(C(=O)c3ccsc3)c(-c3ccccc3)c12 | 0.15 |
| Cc1cc(=O)oc2c1ccc1oc(C(=O)c3cccc(OCCN(C)C)c3)c(-c3ccccc3)c12 | 5.28 |
| Cc1cc(=O)oc2c1ccc1oc(-c3ccccc3)c(-c3ccccc3)c12 | > 25 |
| Cc1ccc(C(=O)c2oc3ccc4c(C)cc(=O)oc4c3c2-c2ccccc2)cc1 | 0.87 |
| Cc1cc(=O)oc2c1ccc1oc(C(=O)c3cccc(O)c3)c(-c3ccccc3)c12 | 0.72 |
| Cc1cc(=O)oc2c1ccc1oc(C(=O)c3ccccc3)c(-c3cccc(Cl)c3)c12 | 1.41 |
| Cc1cc(=O)oc2c1ccc1oc(C(=O)c3ccc([N+](=O)[O-])cc3)c(-c3ccccc3)c12 | > 6.25 |
